Active and inactive are the calls of the source. The rule behind the calls is not given here.
Assays:
[1] = molecular target: T1, Glycine receptor subunit alpha-1 (Homo sapiens) (UniProt P23415); experiment: Displacement of radioligand from strychnine sensitive glycine receptor assessed as 50% receptor inhibition at 10^-5 M
T1 sequence (whole entry): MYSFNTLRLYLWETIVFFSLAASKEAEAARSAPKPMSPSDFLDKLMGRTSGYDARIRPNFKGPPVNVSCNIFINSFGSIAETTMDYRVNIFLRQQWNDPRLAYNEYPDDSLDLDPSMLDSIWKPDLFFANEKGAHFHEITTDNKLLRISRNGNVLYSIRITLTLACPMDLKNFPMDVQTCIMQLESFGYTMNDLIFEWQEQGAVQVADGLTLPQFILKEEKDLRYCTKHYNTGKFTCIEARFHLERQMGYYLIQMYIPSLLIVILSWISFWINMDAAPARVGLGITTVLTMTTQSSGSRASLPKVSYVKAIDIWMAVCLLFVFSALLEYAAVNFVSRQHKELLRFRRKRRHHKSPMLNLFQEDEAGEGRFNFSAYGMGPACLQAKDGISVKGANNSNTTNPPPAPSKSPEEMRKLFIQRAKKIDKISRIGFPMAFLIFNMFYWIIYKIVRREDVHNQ
Summary of the method: (§1)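 Part of a contracted (NovaScreen) panel of 64 radioligand/enzyme assays, with the test compound run at 10⁻⁵ M and 10⁻⁷ M. Each assay was scored by whether radioligand displacement exceeded 50% at each concentration.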

[2] = molecular target: T2, Muscarinic acetylcholine receptor M2 (Homo sapiens) (UniProt P08172); experiment: Displacement of radioligand from muscarinic M2 receptor assessed as 50% receptor inhibition at 10^-5 M; summary of the method: as §1
T2 sequence (whole entry): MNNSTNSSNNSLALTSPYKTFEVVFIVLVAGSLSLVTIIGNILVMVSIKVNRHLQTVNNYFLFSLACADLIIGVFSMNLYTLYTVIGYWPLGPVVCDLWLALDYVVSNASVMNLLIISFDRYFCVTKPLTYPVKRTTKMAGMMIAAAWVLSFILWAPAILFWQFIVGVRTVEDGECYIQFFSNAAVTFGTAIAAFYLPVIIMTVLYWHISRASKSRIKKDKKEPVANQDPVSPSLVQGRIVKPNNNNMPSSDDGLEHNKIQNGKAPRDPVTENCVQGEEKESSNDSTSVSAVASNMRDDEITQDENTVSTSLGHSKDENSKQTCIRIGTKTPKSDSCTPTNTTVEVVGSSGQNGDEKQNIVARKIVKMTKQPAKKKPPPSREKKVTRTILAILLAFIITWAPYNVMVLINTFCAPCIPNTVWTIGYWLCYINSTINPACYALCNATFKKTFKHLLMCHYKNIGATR

[3] = Displacement of radioligand from muscarinic receptor assessed as 50% receptor inhibition at 10^-5 M; summary of the method: as §1
[4] = molecular target: T3, Substance-K receptor (Homo sapiens) (UniProt P21452); experiment: Displacement of radioligand from neurokinin NK2 receptor assessed as 50% receptor inhibition at 10^-5 M; summary of the method: as §1
T3 sequence (whole entry): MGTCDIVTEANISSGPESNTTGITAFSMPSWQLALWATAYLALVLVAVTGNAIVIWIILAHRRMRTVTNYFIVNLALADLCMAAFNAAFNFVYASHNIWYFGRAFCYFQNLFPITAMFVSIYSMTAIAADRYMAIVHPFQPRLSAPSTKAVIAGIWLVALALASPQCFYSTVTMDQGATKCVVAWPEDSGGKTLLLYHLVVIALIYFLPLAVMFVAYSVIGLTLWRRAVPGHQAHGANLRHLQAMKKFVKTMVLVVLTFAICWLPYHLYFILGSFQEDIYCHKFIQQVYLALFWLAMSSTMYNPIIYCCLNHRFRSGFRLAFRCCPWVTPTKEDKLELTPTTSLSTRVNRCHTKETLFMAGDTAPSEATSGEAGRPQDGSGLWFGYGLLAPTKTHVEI

[5] = molecular target: D(1A) dopamine receptor (Homo sapiens, UniProt P21728); experiment: Displacement of [3H]SCH-23390 from human D1 receptor in cell-based assay
Sequence of D(1A) dopamine receptor (P21728 whole entry): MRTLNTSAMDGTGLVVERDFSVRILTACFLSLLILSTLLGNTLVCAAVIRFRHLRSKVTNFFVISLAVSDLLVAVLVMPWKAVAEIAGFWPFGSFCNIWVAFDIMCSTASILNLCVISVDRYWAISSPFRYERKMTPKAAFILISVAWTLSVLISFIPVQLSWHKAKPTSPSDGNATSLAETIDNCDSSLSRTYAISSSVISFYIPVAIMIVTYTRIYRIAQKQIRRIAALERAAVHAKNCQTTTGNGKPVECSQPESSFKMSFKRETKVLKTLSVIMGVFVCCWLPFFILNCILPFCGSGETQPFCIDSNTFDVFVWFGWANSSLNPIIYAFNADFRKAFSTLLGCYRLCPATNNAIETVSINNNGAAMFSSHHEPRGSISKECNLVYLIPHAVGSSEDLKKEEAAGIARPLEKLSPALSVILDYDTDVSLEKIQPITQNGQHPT
Summary of the method: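 LhD1 cells were labelled with 0.18 nM [3H]SCH-23390, with 1 μM SCH-23390 for nonspecific binding. Ki was from standard assay conditions, as mean ± SEM of replicates. A value >10000 nM denotes under 30% displacement at that concentration.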

[6] = molecular target: T4, 5-hydroxytryptamine receptor 1A (Homo sapiens, UniProt P08908); experiment: Displacement of [3H]8-OH-DPAT from human 5HT1A receptor expressed in HEK cells; format: cell-based, HEK293
T4 sequence (P08908 whole entry): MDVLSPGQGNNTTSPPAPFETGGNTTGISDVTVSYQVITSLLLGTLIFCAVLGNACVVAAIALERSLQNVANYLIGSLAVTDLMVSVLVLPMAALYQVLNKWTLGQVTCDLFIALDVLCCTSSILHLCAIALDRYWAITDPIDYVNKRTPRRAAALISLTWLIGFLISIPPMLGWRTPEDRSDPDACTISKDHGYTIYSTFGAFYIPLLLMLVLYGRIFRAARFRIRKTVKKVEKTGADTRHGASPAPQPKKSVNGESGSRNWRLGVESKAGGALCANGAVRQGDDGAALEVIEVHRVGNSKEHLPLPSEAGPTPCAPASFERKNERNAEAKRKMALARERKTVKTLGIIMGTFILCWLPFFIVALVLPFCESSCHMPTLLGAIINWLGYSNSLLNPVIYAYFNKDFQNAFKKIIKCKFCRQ
Summary of the method: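 Assay used HEK-h5-HT1A cells with 0.5 nM [3H]8-OH-DPAT, and nonspecific binding defined by 1 μM dihydroergotamine. Ki came from standard competition conditions, as mean ± SEM of replicate assays.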

[7] = Displacement of radioligand from adrenergic alpha1 receptor assessed as 50% receptor inhibition at 10^-7 M; summary of the method: as §1
[8] = Displacement of radioligand from adrenergic alpha2 receptor assessed as 50% receptor inhibition at 10^-7 M; summary of the method: as §1
[9] = molecular target: Cannabinoid receptor 1 (Homo sapiens) (UniProt P21554); experiment: Displacement of radioligand from cannabinoid CB1 receptor assessed as 50% receptor inhibition at 10^-7 M; summary of the method: as §1
Sequence of Cannabinoid receptor 1 (Homo sapiens) (P21554 whole entry): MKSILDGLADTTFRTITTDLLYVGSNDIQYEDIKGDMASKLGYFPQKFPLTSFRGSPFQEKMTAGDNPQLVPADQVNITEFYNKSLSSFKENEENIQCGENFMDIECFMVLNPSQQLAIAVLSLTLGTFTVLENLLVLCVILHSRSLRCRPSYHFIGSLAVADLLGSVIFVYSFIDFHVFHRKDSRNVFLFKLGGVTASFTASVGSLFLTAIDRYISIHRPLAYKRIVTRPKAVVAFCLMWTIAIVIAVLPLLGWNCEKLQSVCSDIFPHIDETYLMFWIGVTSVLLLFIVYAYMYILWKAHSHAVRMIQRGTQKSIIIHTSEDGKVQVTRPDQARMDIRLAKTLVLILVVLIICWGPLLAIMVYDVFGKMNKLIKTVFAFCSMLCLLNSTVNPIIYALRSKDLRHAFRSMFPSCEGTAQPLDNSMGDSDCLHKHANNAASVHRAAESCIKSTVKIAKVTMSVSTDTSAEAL

[10] = Displacement of radioligand from dopamine D4.2 receptor assessed as 50% receptor inhibition at 10^-7 M; summary of the method: as §1
[11] = molecular target: T2, Muscarinic acetylcholine receptor M2 (Homo sapiens); experiment: Displacement of radioligand from muscarinic M2 receptor assessed as 50% receptor inhibition at 10^-7 M; summary of the method: as §1
[12] = molecular target: T1, Glycine receptor subunit alpha-1 (Homo sapiens); experiment: Displacement of radioligand from strychnine sensitive glycine receptor assessed as 50% receptor inhibition at 10^-7 M; summary of the method: as §1
[13] = Displacement of radioligand from BZT-sensitive L-type calcium channel assessed as 50% receptor inhibition at 10^-7 M; summary of the method: as §1

For `COc1cc2c(cc1OC)CN(CCCCn1cc(-c3ccc(F)cc3)c3ccccc31)CC2`, the inhibition [1] was “Active”, the inhibition [2] was “Active” and the inhibition [3] was “Active”. The inhibition [4] was “Active”, the Ki [5] was over 10000 nM and the Ki [6] was 1510 nM. The inhibition [7] was “inactive”, the inhibition [8] was “inactive” and the inhibition [9] was “inactive”. For the same compound, the inhibition [10] was “inactive”, the inhibition [11] was “inactive” and the inhibition [12] was “Active”. For the same compound, the inhibition [13] was “inactive”.

From ChEMBL document CHEMBL1828538, “Synthesis and pharmacological evaluation of indole-based sigma receptor ligands” (Eur J Med Chem, 2011)
